This passage reports inhibition and IC50 results from ChEMBL document CHEMBL1817562, “Docking and SAR studies of D- and L-isofagomine isomers as human β-glucocerebrosidase inhibitors” (Bioorg Med Chem, 2011).

Test [1] concerns the target T1, Glucosylceramidase (Bos taurus) (UniProt Q2KHZ8).
T1 sequence (whole entry): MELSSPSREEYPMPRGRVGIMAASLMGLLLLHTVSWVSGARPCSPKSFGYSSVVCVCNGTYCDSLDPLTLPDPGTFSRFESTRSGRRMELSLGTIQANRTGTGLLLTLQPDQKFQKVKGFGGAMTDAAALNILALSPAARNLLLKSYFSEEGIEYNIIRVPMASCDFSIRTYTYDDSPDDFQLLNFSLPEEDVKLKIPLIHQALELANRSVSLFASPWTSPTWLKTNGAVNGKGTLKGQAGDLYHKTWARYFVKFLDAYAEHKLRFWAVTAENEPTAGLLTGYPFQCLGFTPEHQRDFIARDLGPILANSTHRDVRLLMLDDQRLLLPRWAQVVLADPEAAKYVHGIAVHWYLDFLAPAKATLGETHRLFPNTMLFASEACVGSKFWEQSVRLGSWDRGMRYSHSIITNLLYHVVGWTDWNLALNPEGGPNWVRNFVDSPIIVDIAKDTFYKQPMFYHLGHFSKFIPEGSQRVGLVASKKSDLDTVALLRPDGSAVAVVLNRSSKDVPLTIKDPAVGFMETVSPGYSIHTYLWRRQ
The experiment in a line: Inhibition of bovine liver beta-glucosidase assessed as production of p-nitrophenol using p-nitrophenyl glycoside as substrate at 1000 uM by spectrophotometry.

Another test relates to Helix pomatia. As to the kind of experiment: Inhibition of snail beta-mannosidase assessed as production of p-nitrophenol at 1000 uM by spectrophotometry. In outline: (§1)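 p-Nitrophenyl glycoside matched to each enzyme, 2 mM, with enzyme at that enzyme's optimum pH: Penicillium decumbens α-L-rhamnosidase pH 4.0, bovine liver β-galactosidase pH 6.8, coffee bean α-galactosidase pH 6.5, jack bean α-mannosidase pH 4.5, snail β-mannosidase pH 4.5. Stopped with 400 mM Na2CO3; released p-nitrophenol read at 400 nm.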

The target in test [2] is Sucrase-isomaltase, intestinal (Rattus norvegicus) (UniProt P23739). Conditions: 1000 uM.
Test [3] has the same target. The following applies: 1000 uM. This is another data set of the same source.
Test [4] deals with T2, Lysosomal acid glucosylceramidase (Homo sapiens) (UniProt P04062).
T2 sequence (whole entry): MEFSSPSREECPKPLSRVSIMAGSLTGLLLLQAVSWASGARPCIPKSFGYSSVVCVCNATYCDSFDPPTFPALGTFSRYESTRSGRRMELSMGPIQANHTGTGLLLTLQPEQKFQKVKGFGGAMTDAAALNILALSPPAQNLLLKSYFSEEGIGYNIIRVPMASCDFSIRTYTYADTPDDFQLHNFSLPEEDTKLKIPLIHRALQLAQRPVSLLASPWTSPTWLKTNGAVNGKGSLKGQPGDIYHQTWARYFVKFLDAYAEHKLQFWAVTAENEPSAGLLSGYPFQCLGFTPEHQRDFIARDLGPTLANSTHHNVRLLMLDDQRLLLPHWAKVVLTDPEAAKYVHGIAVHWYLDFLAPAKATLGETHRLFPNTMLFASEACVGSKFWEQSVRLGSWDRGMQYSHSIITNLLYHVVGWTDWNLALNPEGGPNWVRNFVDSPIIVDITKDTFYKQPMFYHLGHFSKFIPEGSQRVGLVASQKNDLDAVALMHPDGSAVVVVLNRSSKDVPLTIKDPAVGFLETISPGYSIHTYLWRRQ
The following applies: 1000 uM.

In another test the test system is Coffea. The experiment in a line: Inhibition of coffee beans alpha-galactosidase assessed as production of p-nitrophenol at 1000 uM by spectrophotometry. The procedure, abridged:
as §1

For test [5], the species on record is Rattus norvegicus. The following applies: 1000 uM.
Test [6] is described as follows: Inhibition of rat intestinal cellobiase assessed as production of p-nitrophenol by spectrophotometry.
In test [7] the target is Lactase/phlorizin hydrolase (Rattus norvegicus, UniProt Q02401). The experiment in a line: Inhibition of rat intestinal lactase assessed as production of p-nitrophenol by spectrophotometry.
The next test has as its system Oryza sativa. Conditions: 1000 uM.
The subject of the next test is Canavalia ensiformis. As to the kind of experiment: Inhibition of jack beans alpha-mannosidase assessed as production of p-nitrophenol at 1000 uM by spectrophotometry. The procedure, abridged: as §1
The subject of the next test is Penicillium decumbens. As to the kind of experiment: Inhibition of Penicillium decumbens alpha-L-rhamnosidase assessed as production of p-nitrophenol at 1000 uM by spectrophotometry. In outline: as §1
The test system of another test is Prunus dulcis. The following applies: 1000 uM.
Test [8] concerns the target T3, Tissue alpha-L-fucosidase (Bos taurus) (UniProt Q2KIM0).
T3 sequence (whole entry): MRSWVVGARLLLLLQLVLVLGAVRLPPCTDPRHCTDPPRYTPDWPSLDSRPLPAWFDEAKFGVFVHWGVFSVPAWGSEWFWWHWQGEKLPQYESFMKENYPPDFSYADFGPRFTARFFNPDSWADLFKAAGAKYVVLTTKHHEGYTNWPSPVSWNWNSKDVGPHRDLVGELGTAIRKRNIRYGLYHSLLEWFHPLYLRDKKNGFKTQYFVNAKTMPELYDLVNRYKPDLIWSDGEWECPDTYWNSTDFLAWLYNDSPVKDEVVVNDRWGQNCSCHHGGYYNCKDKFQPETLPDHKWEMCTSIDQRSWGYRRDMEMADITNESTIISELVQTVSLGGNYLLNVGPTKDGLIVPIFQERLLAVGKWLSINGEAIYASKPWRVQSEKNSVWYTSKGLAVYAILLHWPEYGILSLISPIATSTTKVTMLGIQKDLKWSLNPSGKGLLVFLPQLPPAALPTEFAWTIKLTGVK
The following applies: 1000 uM.

The target of test [9] is T4, Beta-galactosidase (Bos taurus) (UniProt Q58D55).
T4 sequence (whole entry): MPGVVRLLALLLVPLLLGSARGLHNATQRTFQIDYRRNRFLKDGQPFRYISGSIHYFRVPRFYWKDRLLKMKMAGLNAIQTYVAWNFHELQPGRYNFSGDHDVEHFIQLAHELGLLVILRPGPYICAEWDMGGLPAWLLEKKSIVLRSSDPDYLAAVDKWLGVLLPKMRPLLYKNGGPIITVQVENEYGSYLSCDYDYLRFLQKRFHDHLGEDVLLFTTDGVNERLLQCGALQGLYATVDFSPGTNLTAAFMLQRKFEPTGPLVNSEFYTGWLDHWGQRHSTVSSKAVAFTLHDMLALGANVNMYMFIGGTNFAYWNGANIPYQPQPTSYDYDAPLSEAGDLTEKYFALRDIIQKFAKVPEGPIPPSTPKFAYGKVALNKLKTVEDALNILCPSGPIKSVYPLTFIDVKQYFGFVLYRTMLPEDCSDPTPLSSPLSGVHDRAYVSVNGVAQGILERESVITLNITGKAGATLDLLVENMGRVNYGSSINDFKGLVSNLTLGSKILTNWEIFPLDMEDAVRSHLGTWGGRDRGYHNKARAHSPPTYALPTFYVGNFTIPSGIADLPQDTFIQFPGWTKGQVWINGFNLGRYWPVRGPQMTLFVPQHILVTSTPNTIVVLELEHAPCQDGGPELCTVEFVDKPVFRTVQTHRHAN
The experiment in a line: Inhibition of bovine liver beta-galactosidase assessed as production of p-nitrophenol at 1000 uM by spectrophotometry. In outline:
as §1

The species named for test [10] is Rattus norvegicus. The experiment in a line: Inhibition of rat intestinal cellobiase assessed as production of p-nitrophenol at 1000 uM by spectrophotometry.
In test [11] the target is Lactase/phlorizin hydrolase (Rattus norvegicus) (UniProt Q02401). Conditions: 1000 uM.
Test [12] can be described thus: Inhibition of rice alpha-glucosidase assessed as production of D-glucose using maltose as substrate after 10 to 30 mins by spectrophotometry. Further details: species or system Oryza sativa. The procedure, abridged:
(§2)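 Enzymes were rice α-glucosidase at pH 5.0 and rat small-intestine brush border membranes (Kessler method) at pH 5.8. Each reaction contained 25 mM maltose and enzyme and was incubated 10–30 min at 37 °C. Reactions were stopped by heating at 100 °C for 3 min, then centrifuged. Released D-glucose was measured with a glucose test reagent by absorbance at 505 nm.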

A short description of test [13]: Inhibition of almond beta-glucosidase assessed as production of p-nitrophenol using p-nitrophenyl glycoside as substrate by spectrophotometry.
Test [14] in a line: Inhibition of rat intestinal maltase assessed as production of D-glucose using maltose as substrate after 10 to 30 mins by spectrophotometry. The procedure, abridged:
as §2

Some results are limits rather than exact numbers.

Chain of Lactase/phlorizin hydrolase (Rattus norvegicus) (Q02401 868-1928 limits assumed): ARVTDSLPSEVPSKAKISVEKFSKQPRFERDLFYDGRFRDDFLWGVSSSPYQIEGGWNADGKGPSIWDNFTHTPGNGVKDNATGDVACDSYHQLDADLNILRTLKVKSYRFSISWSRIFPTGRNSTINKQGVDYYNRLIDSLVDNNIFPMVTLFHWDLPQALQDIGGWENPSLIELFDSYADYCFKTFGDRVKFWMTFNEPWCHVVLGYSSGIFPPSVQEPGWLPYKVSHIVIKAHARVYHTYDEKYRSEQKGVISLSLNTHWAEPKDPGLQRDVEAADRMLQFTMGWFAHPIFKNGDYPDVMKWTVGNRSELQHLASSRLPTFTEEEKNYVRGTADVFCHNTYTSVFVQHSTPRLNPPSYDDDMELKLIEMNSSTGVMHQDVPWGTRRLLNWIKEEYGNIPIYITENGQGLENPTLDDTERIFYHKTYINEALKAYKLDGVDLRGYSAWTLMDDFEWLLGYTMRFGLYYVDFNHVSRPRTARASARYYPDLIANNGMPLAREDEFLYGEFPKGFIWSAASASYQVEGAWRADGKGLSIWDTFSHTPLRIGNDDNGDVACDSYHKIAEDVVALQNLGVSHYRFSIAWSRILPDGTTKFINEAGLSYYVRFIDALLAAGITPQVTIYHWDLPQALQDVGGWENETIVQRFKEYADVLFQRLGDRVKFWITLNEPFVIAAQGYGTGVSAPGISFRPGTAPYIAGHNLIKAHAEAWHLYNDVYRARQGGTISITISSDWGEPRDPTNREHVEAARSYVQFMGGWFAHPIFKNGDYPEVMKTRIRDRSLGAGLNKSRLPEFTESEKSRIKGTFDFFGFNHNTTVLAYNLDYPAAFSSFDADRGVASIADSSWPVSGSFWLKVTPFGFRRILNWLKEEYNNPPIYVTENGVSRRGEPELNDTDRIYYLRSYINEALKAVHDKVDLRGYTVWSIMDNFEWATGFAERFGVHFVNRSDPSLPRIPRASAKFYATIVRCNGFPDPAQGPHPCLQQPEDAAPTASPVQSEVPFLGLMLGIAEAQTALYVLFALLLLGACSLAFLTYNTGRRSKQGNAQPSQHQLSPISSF
Chain of Lactase/phlorizin hydrolase (Q02401 868-1928 limits assumed): as above
Chain of Sucrase-isomaltase, intestinal (Rattus norvegicus) (P23739 1-1013 limits assumed): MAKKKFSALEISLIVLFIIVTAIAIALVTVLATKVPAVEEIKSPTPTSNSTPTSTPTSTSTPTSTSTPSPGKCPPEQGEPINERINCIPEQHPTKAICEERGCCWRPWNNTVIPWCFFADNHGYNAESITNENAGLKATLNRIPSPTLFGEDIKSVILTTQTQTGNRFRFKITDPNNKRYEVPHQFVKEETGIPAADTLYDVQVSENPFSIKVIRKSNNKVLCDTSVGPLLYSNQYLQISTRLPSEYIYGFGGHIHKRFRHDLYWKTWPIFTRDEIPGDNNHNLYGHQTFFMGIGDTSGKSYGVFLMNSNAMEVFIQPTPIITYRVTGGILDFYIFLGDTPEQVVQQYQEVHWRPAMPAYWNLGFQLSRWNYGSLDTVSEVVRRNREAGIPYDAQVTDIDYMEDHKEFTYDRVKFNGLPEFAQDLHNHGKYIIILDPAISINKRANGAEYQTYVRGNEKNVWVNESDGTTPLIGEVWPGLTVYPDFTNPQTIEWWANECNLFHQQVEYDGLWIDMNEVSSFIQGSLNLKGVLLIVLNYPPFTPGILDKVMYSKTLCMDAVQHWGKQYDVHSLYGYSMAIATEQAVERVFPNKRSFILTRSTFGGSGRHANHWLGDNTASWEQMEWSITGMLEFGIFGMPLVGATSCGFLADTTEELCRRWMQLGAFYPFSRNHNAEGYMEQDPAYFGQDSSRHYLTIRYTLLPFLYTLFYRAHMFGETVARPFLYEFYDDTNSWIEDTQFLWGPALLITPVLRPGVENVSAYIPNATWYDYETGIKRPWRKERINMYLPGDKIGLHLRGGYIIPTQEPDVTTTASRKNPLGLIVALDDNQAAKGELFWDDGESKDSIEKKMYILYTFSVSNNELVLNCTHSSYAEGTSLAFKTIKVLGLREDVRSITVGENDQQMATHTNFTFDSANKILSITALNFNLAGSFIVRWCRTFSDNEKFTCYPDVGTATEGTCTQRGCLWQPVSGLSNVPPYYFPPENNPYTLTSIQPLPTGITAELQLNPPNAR
Chain of Sucrase-isomaltase, intestinal (Rattus norvegicus) (P23739 1014-1841 limits assumed): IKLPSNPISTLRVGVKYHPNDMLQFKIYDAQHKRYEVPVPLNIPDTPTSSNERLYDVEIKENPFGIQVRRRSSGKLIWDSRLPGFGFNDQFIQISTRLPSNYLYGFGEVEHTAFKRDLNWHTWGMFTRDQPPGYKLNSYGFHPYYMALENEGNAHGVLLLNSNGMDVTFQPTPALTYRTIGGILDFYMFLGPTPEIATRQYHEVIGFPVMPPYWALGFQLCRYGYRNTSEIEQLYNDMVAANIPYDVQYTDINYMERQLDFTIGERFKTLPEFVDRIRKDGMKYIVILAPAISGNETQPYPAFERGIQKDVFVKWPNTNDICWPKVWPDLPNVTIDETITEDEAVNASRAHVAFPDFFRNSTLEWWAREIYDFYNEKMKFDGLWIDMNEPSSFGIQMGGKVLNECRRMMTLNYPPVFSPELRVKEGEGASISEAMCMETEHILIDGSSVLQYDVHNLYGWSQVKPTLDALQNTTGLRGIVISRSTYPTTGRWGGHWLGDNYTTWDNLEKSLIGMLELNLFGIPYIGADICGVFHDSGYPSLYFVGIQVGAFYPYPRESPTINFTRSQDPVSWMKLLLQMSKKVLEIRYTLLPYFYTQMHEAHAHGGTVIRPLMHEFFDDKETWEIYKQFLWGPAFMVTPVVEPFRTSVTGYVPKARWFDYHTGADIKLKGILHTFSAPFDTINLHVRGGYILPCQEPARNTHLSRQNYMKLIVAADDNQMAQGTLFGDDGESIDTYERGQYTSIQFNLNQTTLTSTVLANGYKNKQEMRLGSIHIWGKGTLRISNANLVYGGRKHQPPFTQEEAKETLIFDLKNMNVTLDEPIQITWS

For the compound `OC[C@H]1CNC[C@H](O)[C@H]1O`, the inhibition (in test [1]; with Helix pomatia; in test [2]; in test [3]; in test [4]; with Coffea) was less than 50% each time. Besides, the inhibition (in the test filed under Rattus norvegicus [5]; in the test with Oryza sativa; in the test on Canavalia ensiformis; in the test on Penicillium decumbens; in the test on Prunus dulcis; in test [8]) was less than 50% each time. For the same compound, in test [9], the inhibition (in general, the relative decrease from the control value, in per cent) is less than 50%. In addition, the IC50 – broadly, the concentration that gives 50% inhibition – in test [6] amounted to 912 µM; in test [7], 211 µM.
Take `OC[C@@H]1NCC[C@H](O)[C@@H]1O`: the inhibition (in [1]; in the test with Helix pomatia; in test [2]; in [3]; in [4]; in the test listed under Rattus norvegicus [10]) was less than 50% in each case. In addition, the inhibition in the test on Coffea, in the test filed under Rattus norvegicus [5], in the test on Oryza sativa, in the test with Canavalia ensiformis, in the test on Penicillium decumbens and in the test on Prunus dulcis was less than 50% in each case. In addition, the inhibition in test [8], in test [9] and in [11] was less than 50% throughout.
In the case of `OC[C@H]1NCC[C@H](O)[C@H]1O`, the inhibition (in test [1]; in the test on Helix pomatia; in [4]; in the test filed under Rattus norvegicus [10]; in the test on Coffea; in the test listed under Rattus norvegicus [5]) was less than 50% each time. In addition, the inhibition (in the test on Oryza sativa; in the test on Canavalia ensiformis; in the test with Penicillium decumbens; in the test with Prunus dulcis; in test [8]; in [9]) was less than 50% each time. In addition, in test [11], the inhibition is less than 50%.
As for `OC[C@H]1NCC[C@H](O)[C@@H]1O`, the inhibition (in the test with Helix pomatia; in test [2]; in test [3]; in test [4]; with Coffea; in the test filed under Rattus norvegicus [5]) was less than 50% in each case. For the same compound, the inhibition (with Canavalia ensiformis; in the test on Penicillium decumbens; in test [8]) was less than 50% throughout. In addition, the IC50 in test [6] amounted to 39 µM; in test [7] it was 4.3 µM; in [12], 120 µM; in test [13] it was 120 µM.
Regarding `OC[C@@H]1CNC[C@@H](O)[C@H]1O`, the inhibition (in test [1]; in the test on Helix pomatia; in [2]; in test [3]; in test [4]; in the test listed under Rattus norvegicus [10]) was less than 50% in each case. The inhibition in the test on Coffea, in the test listed under Rattus norvegicus [5], in the test with Oryza sativa, in the test with Canavalia ensiformis, in the test on Penicillium decumbens and with Prunus dulcis was less than 50% throughout. The inhibition in test [8] and in [9] was less than 50% in each case. In test [7], the IC50 is 469 µM.
For the compound `OC[C@H]1CNC[C@H](O)[C@@H]1O`, the inhibition (in test [1]; with Helix pomatia; in test [2]; in test [3]; with Coffea; in the test listed under Rattus norvegicus [5]) was less than 50% each time. For the same compound, the inhibition (with Oryza sativa; in the test on Canavalia ensiformis; in the test on Penicillium decumbens; in [8]; in test [9]) was less than 50% in each case. The IC50 is 334 µM in [6], 52 µM in test [7] and 443 µM in [13].
As for `OC[C@@H]1NC[C@@H](O)[C@H](O)[C@H]1O`, the inhibition (in [1]; in the test on Helix pomatia; in the test listed under Rattus norvegicus [10]; in the test with Coffea; with Canavalia ensiformis; in the test on Penicillium decumbens) was less than 50% each time. Moreover, the figures for the IC50 in test [14], in test [12] and in test [13] were 28 µM, 4.3 µM and 980 µM, respectively.
In the case of `OC[C@@H]1NCC[C@H](O)[C@H]1O`, the inhibition (in test [1]; with Helix pomatia; in test [2]; in [3]; in test [4]; in the test filed under Rattus norvegicus [10]) was less than 50% each time. Besides, the inhibition in the test with Coffea, in the test filed under Rattus norvegicus [5], in the test on Oryza sativa, in the test with Canavalia ensiformis, with Penicillium decumbens and in the test on Prunus dulcis was less than 50% each time. Also, the inhibition in [8], in test [9] and in test [11] was less than 50% throughout.
